Screening data: PubChem, Broad Institute
Shown are actives, neighbours in structure and some others; about 3% of the full set was active somewhere.
T cruzi inh – inhibitors of intracellular T. cruzi growth, primary screen, luminescence, NIH3T3 host cells; T. cruzi beta-gal in NIH3T3, 90 h; 1.4% of 300,000 active; inhibition, % (test concentration not listed); AID 1885, 2009;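 active means mean inhibition across valid replicates above about 55%, limit read from the data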;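 further: signal also drops with host cell toxicity which is not excluded here; higher percent means less beta-gal luminescence so fewer parasites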
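System: NIH/3T3 fibroblasts plus reporter T. cruzi. Medium: DMEM plus 2% FBS. Probe or stimulus: 5000 reporter trypomastigotes per well. Compound: single 50 nL compound addition per well in DMSO. Incubation: co-culture of at least 90 h after 3 h attachment. Detection: GalScreen β-gal luminescence, detergent lysis, 60 min. Evaluation: parasite load inhibition, %.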
CaV13 ICDI inh – Disruptors of the CACNA1D IQ motif to Ca2+-dependent inactivation inhibitor domain association, primary screening, Förster resonance energy transfer in intact living … | inhibition, % at 12.3 µM | 0.098% of 340,000 active | HEK cells, CFP/YFP FRET ICDI-IQ, plate reader, 10 min; percent FRET-ratio fall versus neutral wells | AID 743397;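 active means mean replicate inhibition of at least 30% and at least 1% of replicates passing that level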
PfHsp90 yeast 2 – growth inhibition of PfHsp90-expressing yeast, primary screen, antimalarial PfHsp90 inhibitor project, S. cerevisiae, BacTiter-Glo luminescence, single point, set 2 | inhibition, % at 9.4 µM | 0.32% of 310,000 active | BacTiter-Glo ATP, 48 h; yeast lacking PDR1 and PDR3 efflux regulators;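 active means every replicate shows inhibition above about 80%, whatever the replicate mean, limit read from the data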
PvdQ inh – P. aeruginosa PvdQ acylase inhibitors, primary screen, biochemical, fluorescence, plate reader and imaging, single point; PvdQ acylase [Pseudomonas aeruginosa LESB58]; purified PvdQ acylase; inhibition, % at 10 µM; 0.063% of 340,000 active; AID 488965, 2010; in the data active means inhibition above about 30%, passing the limit was not always enough
HSF1 activator – HSF-1 activators, primary screen, NIH3T3-HGL cells, MG132 stress, luminescence, single point. NIH3T3-HGL HSF-1 luciferase reporter, 8 h; 100% = twice DMSO control signal. 1.7% of 300,000 active. activation, % at 9 µM;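 active means mean replicate activation of at least 50% with a set share of replicates each reaching 50%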
Glyco luc inh – increase of ERlucT glycosylation luciferase signal, primary screen, N-linked glycosylation inhibitor project, D54 ERlucT cells, luminescence, set 2. D54 ERlucT glycosylation luciferase reporter, 24 h; percent of 100 nM tunicamycin response. 0.23% of 360,000 active. reporter increase, % at 12.5 µM;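 active means mean luciferase reporter signal, scaled so untreated is 0 and the glycosylation-blocking control 100, at or above a set limit in every replicate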;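 further: luciferase carries N-glycosylation sites so blocking glycosylation raises the light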
A number is an active result; . = inactive; / = no result shown.

SMILES	T cruzi inh	CaV13 ICDI inh	PfHsp90 yeast 2	PvdQ inh	HSF1 activator	Glyco luc inh
COc1ccc(C)cc1S(=O)(=O)Nc1cc(Cl)ccc1Cl	.	/	.	.	.	.
FC(F)(F)c1cccc(NC(=S)NNC(=S)Nc2cccc(C(F)(F)F)c2)c1	55	/	/	/	.	/
O=C(Nc1ccccc1Oc1ccccc1)c1cc([N+](=O)[O-])ccc1Cl	.	.	.	.	.	.
CCCCc1nnc(NC(=O)C(C)Sc2nc(C)cc(=O)[nH]2)s1 (centres undefined)	.	.	.	.	64.4	.
CCCCC(=O)NC(c1ccc(C(C)C)cc1)c1ccc2cccnc2c1O (centres undefined)	.	.	89.7	.	.	.
CC1=C(C(=O)N2CCCCCC2)CC(CC(=O)NCCc2ccccn2)C(=O)N1Cc1ccc(C(C)(C)C)cc1 (centres undefined)	/	.	/	/	/	/
CCCCC[C@H](O)/C=C/C1C(=O)C=C[C@H]1C/C=C\CCCC(=O)OC (some centres undefined)	/	.	.	.	/	.
Cc1cccc(N(CC(=O)NCc2ccc(F)cc2)C(=O)c2csnn2)c1C	.	.	.	.	52	.
Cc1cc(NC(=O)c2ccccc2)no1	.	.	.	.	.	.
O=C1C(Nc2ccccc2)=C/C(=N/S(=O)(=O)c2cccs2)c2ccccc21	59.9	/	.	.	.	.
Cc1cc(NCc2ccccc2)n2ncc(-c3ccccc3)c2n1	.	.	.	.	79.5	.
COC(=O)Cc1nnn2c1[C@H](C)[C@H](c1cccc(OC)c1OC)OCC2	/	.	/	/	/	/
CC1CC(C)CN(C(=O)c2ccc3c(c2)N(Cc2ccccc2)CCS3)C1 (centres undefined)	.	/	/	.	64	.
O=C(COC(=O)c1ccc(O)cc1O)NC12CC3CC(CC(C3)C1)C2	/	.	.	.	/	.
C/C(CC(=O)Nc1cccc2c1CCCC2)=N\NC(=O)c1ccccc1N	.	.	.	.	57.3	.
CN(C)[C@H]1CCN([C@@H]2CS(=O)(=O)N[C@H]2COCc2ccccc2)C1	/	.	/	/	/	.
NC(=O)C1CC2(C1)CC(C(N)=O)C2 (centres undefined)	/	.	/	/	/	.
O=C(c1ccc(Cl)c(Cl)c1)N1CCC(=O)N([C@H](COCc2cccc(C(F)(F)F)c2)Cc2ccccc2)CC1	/	.	/	/	/	/
COc1ccc(F)cc1-c1cc(NC(C)=O)c2ncc(-c3cccc(C(F)(F)F)c3)n2c1	/	.	/	/	/	.
CCOc1cc(CNCCSc2nnnn2C)cc(Br)c1OCc1ccccc1F	68	/	.	.	.	.
Cc1cccc(C)c1OCC(=O)NC1CC1	.	.	.	.	.	.
CC(C)CCNC(=O)C(c1cccnc1)N(CCc1ccccc1)C(=O)Cn1nnc2ccccc21 (centres undefined)	.	/	.	.	.	.
CCN(CC)S(=O)(=O)c1cccc(-n2c(O)c(C=Nc3ccccc3C(=O)O)c3ccccc3c2=O)c1	72.2	.	.	.	.	.
COCCNC(=O)c1c(N)[nH]c(C(=O)c2ccc(Br)cc2)c1-c1ccc(Br)cc1	/	.	/	/	/	/
CC(C)(C)NS(=O)(=O)c1ccc(NC(=O)c2cc(-c3ccccc3)nc3ccccc23)cc1	59	.	.	.	.	.
SMILES	T cruzi inh	CaV13 ICDI inh	PfHsp90 yeast 2	PvdQ inh	HSF1 activator	Glyco luc inh
COc1ccc(/C=C2\SC(=S)N(CCC(=O)Nc3cccc(O)c3)C2=O)cc1	.	.	.	.	92.1	.
O=S(=O)(Cc1cc(-c2ccc(Cl)cc2)no1)c1ccccc1	.	/	/	.	.	.
Cn1c(NCc2cccnc2)nc2cc(-c3cccc(C(=O)NCCO)c3)sc2c1=O	/	.	/	/	/	.
CN(Cc1ccccc1)c1nc(N)c([N+](=O)[O-])c(NCc2ccccc2)n1	.	.	.	.	67	.
CC1(C)Cc2c(C#N)c(SCCOc3ccccc3)nc(N3CCOCC3)c2CO1	69	/	.	.	.	.
CCOc1ccc(-c2cn(-c3ccc(OC)cc3)c(SC)n2)cc1	.	.	.	.	61.7	.
COc1ccc(CN2CCN(C(=O)C3CCC(CNS(=O)(=O)c4ccccc4)CC3)CC2)c(OC)c1OC (centres undefined)	58.3	.	.	.	.	.
Nc1ccc(-c2cnc(-c3ccc(N)cc3)nc2)cc1	.	.	/	.	.	.
CCOc1ccc(NCc2ccccc2OCc2cccc(F)c2)cc1	55	.	.	.	.	.
Cc1ccc2cc(C3C(C#N)=C(N)Oc4c3ccc3cccnc43)c(=O)[nH]c2c1 (centres undefined)	.	.	.	.	.	.
CCc1nc2c(OCC3CCCCC3)cccn2c1N(C)C(=O)c1ccccc1F	/	.	/	/	/	.
O=C(c1cc(-c2ccc(Cl)cc2)on1)N1CCCCCC1	.	.	.	.	.	.
CC(C)Oc1ccc(S(=O)(=O)N2CCOCC2)cc1NC(=O)CSc1nnc(C2CC2)n1C	/	.	/	/	/	.
O=C(Nc1ccccc1C(=O)OCC(=O)c1c[nH]c2ccccc12)c1ccco1	.	.	.	.	105	.
CC(C)c1ccc(C(=O)CN2C(=O)NC3(CCc4ccccc43)C2=O)cc1 (centres undefined)	/	.	.	.	/	.
Clc1ccc2[nH]cc(-c3nnnn3-c3ccc4ccccc4c3)c2c1	68.8	.	.	.	.	.
O=C(CSCC(=O)N1CCN(c2ccccc2)CC1)Nc1nc(-c2ccc(Cl)s2)cs1	.	.	.	.	.	.
COc1cccc(C2=NOC(C(=O)NCc3ccco3)C2)c1 (centres undefined)	.	.	.	.	.	29
O=C1c2ccccc2C(c2nnnn2-c2ccc3c(c2)OCCO3)N1CCCN1CCOCC1 (centres undefined)	/	.	/	/	/	/
O=C(Nc1ccc(Br)cc1)c1ccccc1Br	.	.	.	.	53.3	.
COCCn1c(C2CCCCC2)nc2sc3ccccc3c(=O)c2c1=O	55	.	.	.	.	.
COc1ccc(CCN2C(=O)CCC2(C)c2nnnn2-c2c(C)cccc2C)cc1OC (centres undefined)	/	.	/	/	/	/
CCC12C(=O)C(CC)(C(c3ccccc3)=C1c1ccccc1)[C@@H]1C(=O)N(c3ccccc3)C(=O)C12 (some centres undefined)	.	.	.	.	.	.
O=C1Nc2ccccc2N=C(c2ccccc2)C1N(C(=O)c1ccnc2ccccc12)c1ccccc1 (centres undefined)	/	.	/	/	/	.
